Results taken from ChEMBL document CHEMBL1158787, “Antibiotic terpenoid chloro-dihydroquinones from a new marine actinomycete” (J Nat Prod, 2005).
Values after ≈ are worked out from the molar mass of the structure shown.

Legend:
Staphylococcus aureus = experiment: Antimicrobial activity against methicillin-resistant Staphylococcus aureus; format: functional
Method in brief: (§1)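 Broth microdilution: MRSA or VREF grown overnight at 37 °C in GYT medium (0.1% glucose, 0.25% yeast extract, 0.5% tryptone), adjusted to OD 0.04–0.06, then diluted 1:10. Test materials serially diluted 1:2, incubated 16–18 h at 37 °C. Vancomycin (MRSA) or penicillin G (VREF) as positive controls, DMSO as negative control. MIC read from OD600.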

Enterococcus faecium = experiment: Antimicrobial activity against vancomycin resistant Enterococcus faecium; format: functional; method in brief: as §1
[1] = Cytotoxicity against human […] cell after 72 hrs by MTS assay; format: functional, cell-based
Method in brief: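 HCT-116 colon carcinoma cells were preincubated overnight at 37 °C in 5% CO2/air. Test materials were serially diluted 1:4, with etoposide as positive control and DMSO as negative control. After 72 h, viability was read as MTS reduction to formazan at 490 nm. IC50 was calculated from the curves.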

SMILES: Cc1c(O)cc2c(c1O)C(=O)C1=C[C@@H](Cl)C(C)(C)O[C@@]1(C[C@H]1C(C)(C)[C@@H](Cl)CC[C@]1(C)O)C2=O
- MIC (Staphylococcus aureus): 15.6 µg/mL (≈ 30.5 µM)
- MIC (Enterococcus faecium): 15.6 µg/mL (≈ 30.5 µM)
- IC50 [1]: 0.97 µg/mL (≈ 1.9 µM)

SMILES: C=C1CC[C@H](Cl)C(C)(C)[C@@H]1C[C@@]12OC(C)(C)[C@H](Cl)C=C1C(=O)c1c(cc(O)c(C)c1O)C2=O
- MIC (Staphylococcus aureus): 1.95 µg/mL (≈ 3.95 µM)
- MIC (Enterococcus faecium): 1.95 µg/mL (≈ 3.95 µM)

SMILES: C=C1CC[C@H](Cl)C(C)(C)[C@@H]1C[C@@]12OC(C)(C)[C@H](Cl)C[C@]1(Cl)C(=O)c1c(cc(O)c(C)c1O)C2=O
- MIC (Staphylococcus aureus): 1.9 µg/mL (≈ 3.59 µM)
- MIC (Enterococcus faecium): 3.9 µg/mL (≈ 7.36 µM)
- IC50 [1]: 1.84 µg/mL (≈ 3.47 µM)

SMILES: Cc1c(O)cc2c(c1O)C(=O)[C@H]1C[C@@H](Cl)C(C)(C)O[C@@]1(C[C@H]1C(C)(C)[C@@H](Cl)CC[C@]1(C)O)C2=O
- MIC (Staphylococcus aureus): 1.95 µg/mL (≈ 3.8 µM)
- MIC (Enterococcus faecium): 3.9 µg/mL (≈ 7.6 µM)
- IC50 [1]: 2.4 µg/mL (≈ 4.67 µM)
